Data taken from ChEMBL document CHEMBL3085690, “Naturally occurring antimicrobial peptide OH-CATH30 selectively regulates the innate immune response to protect against sepsis” (J Med Chem, 2013).
Active and inactive are the calls of the source. The rule behind the calls is not given here. Peptide text beside a SMILES is read from it.

Experiments:
[1] = tested on: RAW264.7; test: Inhibition of LPS-induced nitric oxide production in mouse RAW264.7 cells 2 to 50 ug/ml after 6 hrs by ELISA; format: functional, cell-based
[2] = tested on: BMDM; test: Induction of CXCL1 mRNA up-regulation in mouse BMDM at 20 ug/ml after 3 hrs by qRT-PCR analysis; format: functional
Procedure, shortened: (§1)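 Murine BMDMs stimulated with peptide, then target mRNA quantified by qRT-PCR. Expression normalized to GAPDH, with untreated cells set to 1.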

[3] = Cytotoxicity against mouse BMDM at 5 to 20 ug/ml by LDH release assay
[4] = tested on: Mus musculus; test: Stimulation of innate immune response in Kunming mouse assessed as protection against Escherichia coli ATCC 25922-induced mortality by measuring survival rate at 10 mg/kg, ip administered 24 hrs before bacterial infection measured up to 7 days; format: functional, organism-based; parameters: dose 10 mg/kg
Procedure, shortened: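 Female Kunming mice were challenged ip with E. coli 25922 at 2.5 × 10^8 CFU/mouse (n = 10). Peptide at 10 mg/kg in sterile saline was given ip at −24 h or +3 h relative to inoculation. Mice were monitored every 6 h and mortality was recorded for up to 7 days, with humane end points. Survival curves were compared by log-rank test.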

[5] = tested on: Mus musculus; test: Stimulation of innate immune response in Kunming mouse assessed as protection against drug-resistant Escherichia coli-induced mortality by measuring survival rate at 10 mg/kg, ip administered 5 hrs before bacterial infection measured up to 7 days; format: functional; details: route intraperitoneal
Procedure, shortened: (§2)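 Female Kunming mice (18−22 g) were dosed ip in sterile saline at 10 mg/kg, 5 h before ip challenge with clinical drug-resistant isolates: E. coli (n = 12), P. aeruginosa (n = 10) or S. aureus (n = 15). Survival was recorded for up to 7 days, with checks every 6 h and euthanasia by CO2 at the humane end point.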

[6] = tested on: PBMC; test: Increase of cytokine production in human PBMC by qRT-PCR analysis; format: functional, cell-based
[7] = tested on: BMDM; test: Induction of CCL2 mRNA up-regulation in mouse BMDM at 20 ug/ml after 3 hrs by qRT-PCR analysis; format: functional; procedure, shortened: as §1
[8] = Increase of CXCL2 protein level in mouse BMDM at 10 ug/ml after 18 hrs by ELISA; format: functional
Procedure, shortened: (§3)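 Bone marrow-derived macrophages (RPMI 1640, 10% FCS, 20% L929-conditioned medium) stimulated with peptide for 18 h. Cytokines and chemokines in culture supernatant quantified by sandwich ELISA. Mean ± SD from three independent experiments, unpaired t test.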

[9] = Increase of IL-10 protein level in mouse BMDM at 10 ug/ml after 18 hrs by ELISA; format: functional; procedure, shortened: as §3
[10] = tested on: BMDM; test: Increase of CXCL2 production in mouse BMDM after 6 hrs by ELISA in presence of pertussis toxin; format: functional
Procedure, shortened: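 BMDMs (bone marrow cells in RPMI 1640 with 10% FCS and 20% L929-conditioned medium) were preincubated 30 min with pertussis toxin (100 ng/mL), then stimulated with peptide for 6 h. CXCL2 in the supernatant was measured by ELISA. Mean ± SEM from three independent experiments, unpaired t test.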

[11] = tested on: Mus musculus; test: Stimulation of innate immune response in Kunming mouse assessed as protection against drug-resistant Staphylococcus aureus-induced mortality by measuring survival rate at 10 mg/kg, ip administered 5 hrs before bacterial infection measured up to 7 days; format: functional; details: route intraperitoneal; procedure, shortened: as §2
[12] = tested on: Mus musculus; test: Stimulation of innate immune response in Kunming mouse assessed as increase of CCL2 level in peritoneal lavage at 10 mg/kg, ip after 5 hrs; format: functional, organism-based; parameters: dose 10 mg/kg
Procedure, shortened: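 Female Kunming mice (18−22 g) received a single ip injection of peptide at 10 mg/kg in sterile saline. Peritoneal lavage was collected in 2 mL of cold sterile saline 5 h later, and cytokines and chemokines were measured by ELISA. Data are mean ± SD from four mice, compared by unpaired t test.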

[13] = tested on: Mus musculus; test: Stimulation of innate immune response in Kunming mouse infected with Staphylococcus aureus ATCC 25923 assessed as reduction of bacterial burden in peritoneal lavage by measuring survival rate at 10 mg/kg, ip administered 5 hrs before bacterial infection measured up to 7 days; format: functional, organism-based; parameters: dose 10 mg/kg
Procedure, shortened: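 Peptide at 10 mg/kg ip was given 5 h before ip challenge with E. coli 25922 (2.5 × 10^8 CFU), P. aeruginosa 27853 (8 × 10^7 CFU) or S. aureus 25923 (2 × 10^8 CFU) per mouse. Viable bacteria were counted in peritoneal lavage collected in 2 mL of cold saline (n = 7, 6 and 8 respectively; unpaired t test). Survival was recorded for up to 7 days.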

[14] = tested on: Mus musculus; test: Stimulation of innate immune response in Kunming mouse assessed as protection against CLP-induced mortality by measuring survival rate at 10 mg/kg, ip administered 12 hrs before bacterial infection measured up to 7 days; format: functional; details: route intraperitoneal
[15] = tested on: BMDM; test: Induction of CCL7 mRNA up-regulation in mouse BMDM at 20 ug/ml after 3 hrs by qRT-PCR analysis; format: functional; procedure, shortened: as §1

In the case of CC[C@H](C)[C@H](NC(=O)[C@@H](NC(=O)[C@H](CCCNC(=N)N)NC(=O)[C@@H]1CCCN1C(=O)[C@H](CCCCN)NC(=O)[C@H](CCCCN)NC(=O)[C@H](Cc1ccccc1)NC(=O)[C@H](Cc1ccccc1)NC(=O)[C@H](CCCCN)NC(=O)[C@H](CCCCN)NC(=O)[C@H](C)NC(=O)[C@H](CCCNC(=N)N)NC(=O)[C@H](CCCCN)NC(=O)[C@H](CCCCN)NC(=O)[C@@H](NC(=O)[C@H](CO)NC(=O)[C@H](CC(N)=O)NC(=O)[C@H](CCCCN)NC(=O)[C@H](CC(C)C)NC(=O)[C@H](CCCCN)NC(=O)[C@H](CCCCN)NC(=O)[C@H](Cc1ccccc1)NC(=O)[C@H](Cc1ccccc1)NC(=O)[C@@H](N)CCCCN)C(C)C)C(C)C)C(=O)NCC(=O)N[C@H](C(=O)N[C@@H](CO)C(=O)N[C@H](C(=O)N1CCC[C@H]1C(=O)N[C@@H](Cc1ccccc1)C(=O)O)[C@@H](C)CC)C(C)C (H-KFFKKLKNSVKKRAKKFFKKPRVIGVSIPF-OH), the inhibition [1] is reported as “Active”, the Activity [2] is reported as “Active” and the Activity [3] is reported as “Non-toxic”. The Activity [4] was “Active”, the survival at 10 mg/kg [5] was 92.5% and the Activity [6] was “Active”. For the same compound, the Activity [7] was “Active”, the Activity [8] was 1450 pg/mL and the Activity [9] was 156 pg/mL. For the same compound, the Activity [10] was “inactive”, the survival at 10 mg/kg [11] was 63% and the Activity [12] was “Active”. For the same compound, the Activity [13] was “Active”, the survival at 10 mg/kg [14] was 70% and the Activity [15] was “Active”.
